Results on 78 molecules are retold here after PubChem BioAssay AID504485 (Sanford-Burnham Center for Chemical Genomics, 2011).

Broadly, the IC50 is the concentration needed to halve the response being measured.

Molecules are shown by their SMILES. Calls of active or inactive are those of the source.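 Rule for the calls: active = mean IC50 at or below 20 µM; inactive = the rest.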 Some results are limits rather than exact numbers.

For the test, the system named is 697 B-cell NF-kB luciferase, PMA/ionomycin, 16 h. The test is described as follows: stimulated NF-kB reporter signal decrease, 697 cells – cell-based, luminescence, B-cell NF-kB inhibitor project, SAR follow-up (AID 504485). In short, it runs like this:
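System – human 697 B-cell line with NF-kB-driven luciferase reporter · Input – 15000 cells per well · Schedule – 1 h pretreatment, 16 h stimulation, 37 °C · Signal – SteadyGlo luminescence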
Regarding `Cc1oc(-c2ccc(OC(F)(F)F)cc2)nc1CSCC(=O)O`, the IC50 was 240 nM. Under `CCCOc1ccc(-c2nc(CSCC(=O)O)c(C)o2)cc1` stands less than 150 nM; under `CCc1ccc(-c2nc(CSCC(=O)NC3CC3)c(-c3ccccc3)o2)cc1`, > 79000 nM (inactive); under `COc1cccc(-c2cc(=O)c3cc(NC(=O)c4ccc(N(C)C)cc4)ccc3[nH]2)c1`, > 79000 nM (inactive).

For the molecule `CCc1ccc(-c2nc(CSCC(=O)NCc3ccco3)c(C)o2)cc1`, the IC50 was 49400 nM (inactive). As for `CCCCOc1ccc(-c2nc(CSCC(=O)NC3CC3)c(C)o2)cc1`, the figure is 240 nM; as for `CCOC(=O)CC(NC(=O)c1ccc(Br)cc1)c1ccc(F)c([N+](=O)[O-])c1` (stereo not drawn), 36800 nM (inactive); as for `Cc1oc(-c2ccc(C(F)(F)F)cc2)nc1CSCC(=O)O`, 970 nM. As for `COc1ccc(-c2nc(CSCC(=O)NCc3ccco3)c(C)o2)cc1`, the figure is 29500 nM (inactive); as for `CNC(=O)CCc1nc(-c2ccc(C(C)(C)C)cc2)no1`, less than 160 nM; as for `CCCCOc1ccc(-c2nc(CSCC(=O)O)c(C)o2)cc1`, 180 nM.

Consider `CCOc1ccc(-c2noc(CCC(=O)O)n2)cc1`, for which the IC50 was 34000 nM (inactive). For the molecule `CCCCc1ccc(-c2noc(CCC(=O)NC(C)(C)C)n2)cc1`, the IC50 was 2310 nM. In the case of `Cc1ccc(-c2nc(CSCC(=O)NCc3ccco3)c(C)o2)cc1`, the IC50 is > 79000 nM (inactive).

With `CCNC(=O)CCc1nc(-c2ccccc2C)no1`, the IC50 is > 79000 nM (inactive). In the case of `CCCCc1ccc(-c2noc(CCC(=O)NC(C)CC)n2)cc1` (stereo not drawn), the IC50 was 670 nM.

Take `COC(=O)CCc1nc(-c2ccc(C(C)(C)C)cc2)no1`: the IC50 is less than 160 nM.

As for `CC(C)c1ccc(-c2noc(CCC(=O)NC(C)(C)C)n2)cc1`, the IC50 is 26900 nM (inactive). As for `CCCCc1ccc(-c2noc(CCC(=O)NC)n2)cc1`, the figure is 200 nM; as for `CC(C)(C)c1ccc(-c2noc(CCC(=O)NC3CCC3)n2)cc1`, 410 nM. Under `CCNC(=O)CCc1nc(-c2ccc(OCC)cc2)no1` stands > 79000 nM (inactive).

`CCOc1ccc(-c2nc(CSCC(=O)N3CCOCC3)c(C)o2)cc1`: the IC50 is > 79000 nM (inactive). As for `CCCCOc1ccc(-c2nc(CSCC(=O)NCc3ccco3)c(C)o2)cc1`, the figure is 260 nM. Consider `CCC(C)NC(=O)CCc1nc(-c2ccc(C(C)(C)C)cc2)no1` (stereo not drawn), for which the IC50 was 490 nM. As for `Cc1oc(-c2ccc(OC(F)(F)F)cc2)nc1CSCC(=O)NC1CC1`, the figure is 2230 nM; as for `Cc1oc(-c2ccccc2)nc1CSCC(=O)NC1CC1`, > 79000 nM (inactive).

With `CC(C)(C)NC(=O)CCc1nc(-c2ccccc2)no1`, the IC50 was > 79000 nM (inactive). As for `CNC(=O)CCc1nc(-c2ccccc2)no1`, the IC50 was > 79000 nM (inactive). As for `Cc1oc(-c2ccccc2)nc1CSCC(=O)NCc1ccco1`, the figure is > 79000 nM (inactive); as for `CCc1ccc(-c2noc(CCC(=O)NC)n2)cc1`, > 79000 nM (inactive); as for `CC(C)(C)c1ccc(-c2noc(CCC(=O)O)n2)cc1`, 190 nM.

As for `COc1ccc(C(=O)Nc2ccc3[nH]c(-c4cccc(OC)c4)cc(=O)c3c2)cc1`, the IC50 is > 79000 nM (inactive).

With `CCc1ccc(-c2noc(CCC(=O)NC3CC3)n2)cc1`, the IC50 is > 79000 nM (inactive). As for `CCNC(=O)CCc1nc(-c2ccc(C(C)C)cc2)no1`, the IC50 was 320 nM. Under `CCOc1ccc(-c2nc(CSCC(=O)NC3CC3)c(-c3ccccc3)o2)cc1` stands > 79000 nM (inactive); under `CNC(=O)CCc1nc(-c2ccc(C(C)C)cc2)no1`, 210 nM; under `CCOc1ccc(-c2nc(CSCC(=O)NC3CC3)c(C)o2)cc1`, 190 nM. As for `CCc1ccc(-c2noc(CCC(=O)NC(C)(C)C)n2)cc1`, the figure is > 79000 nM (inactive); as for `CCNC(=O)CCc1nc(-c2cccc(C)c2)no1`, > 79000 nM (inactive); as for `CN(C)C(=O)CCc1nc(-c2ccc(C(C)(C)C)cc2)no1`, 41500 nM (inactive). Under `CCNC(=O)CCc1nc(-c2ccc(CC)cc2)no1` stands > 79000 nM (inactive). For the molecule `COc1ccc(-c2nc(CSCC(=O)NC3CC3)c(C)o2)cc1`, the IC50 is 29200 nM (inactive). As for `CCOc1ccccc1-c1nc(CSCC(=O)NC2CC2)c(C)o1`, the figure is > 79000 nM (inactive); as for `CCNC(=O)CCc1nc(-c2c(Cl)cccc2Cl)no1`, > 79000 nM (inactive). On to `CCOc1ccccc1-c1nc(CSCC(=O)O)c(C)o1`, for which the IC50 is > 79000 nM (inactive). Under `CC(C)(C)c1ccc(-c2noc(CCC(N)=O)n2)cc1` stands less than 160 nM; under `CCNC(=O)CCc1nc(-c2cccc(F)c2)no1`, > 79000 nM (inactive). Under `CCOc1ccc(-c2nc(CSCC(=O)O)c(C)o2)cc1` stands less than 150 nM; under `CCCCc1ccc(-c2noc(CCC(=O)NC3CC3)n2)cc1`, 210 nM. As for `CCc1ccc(-c2noc(CCC(=O)NC(C)CC)n2)cc1` (stereo not drawn), the figure is > 79000 nM (inactive).

Regarding `CCNC(=O)CCc1nc(-c2ccccc2)no1`, the IC50 is > 79000 nM (inactive). As for `O=C(O)CCc1nc(-c2ccccc2)no1`, the figure is > 79000 nM (inactive); as for `CCN(CC)C(=O)CCc1nc(-c2ccc(C(C)(C)C)cc2)no1`, 58400 nM (inactive).

For `CCNC(=O)CCc1nc(-c2ccccc2Cl)no1`, the IC50 was > 79000 nM (inactive). As for `CCNC(=O)CCc1nc(-c2ccc(C(C)(C)C)cc2)no1`, the figure is 30 nM. As for `CCOc1ccc(-c2nc(CSCC(=O)NC3CCC3)c(C)o2)cc1`, the figure is 3230 nM; as for `CC(C)Nc1ccc(C(CC(=O)O)NC(=O)c2ccccc2)cc1[N+](=O)[O-]` (stereo not drawn), > 79000 nM (inactive); as for `CCOc1ccc(-c2nc(CSCC(=O)N(C)C)c(C)o2)cc1`, > 79000 nM (inactive). Under `CCOc1ccc(-c2nc(CSCC(=O)NC)c(C)o2)cc1` stands 330 nM. As to `C#CCNC(=O)CSCc1nc(-c2ccc(OCC)cc2)oc1C`, the IC50 is less than 150 nM. As for `CCOc1ccc(-c2nc(CSCC(=O)NCC3CC3)c(C)o2)cc1`, the IC50 is 1320 nM. As for `CCc1ccc(-c2nc(CSCC(=O)NC3CC3)c(C)o2)cc1`, the figure is 480 nM.

`CC(C)c1ccc(-c2noc(CCC(=O)NC3CC3)n2)cc1`: the IC50 is 260 nM.

Take `CCNC(=O)CCc1nc(-c2cccc(OC)c2)no1`: the IC50 is > 79000 nM (inactive). In the case of `CCCOc1ccc(-c2nc(CSCC(=O)NC3CC3)c(C)o2)cc1`, the IC50 was less than 150 nM. Under `CCC(C)NC(=O)CCc1nc(-c2ccc(C(C)C)cc2)no1` (stereo not drawn) stands 7960 nM; under `Cc1oc(-c2ccc(C(F)(F)F)cc2)nc1CSCC(=O)NC1CC1`, 15700 nM. Under `Cc1ccc(-c2nc(CSCC(=O)NC3CC3)c(C)o2)cc1` stands 16200 nM; under `CCOc1ccc(-c2nc(CSCC(=O)NCc3ccco3)c(C)o2)cc1`, 210 nM.

With `CCCCc1ccc(-c2noc(CCC(=O)NCC)n2)cc1`, the IC50 was 220 nM. Under `CCOc1cccc(-c2nc(CSCC(=O)NC3CC3)c(C)o2)c1` stands > 79000 nM (inactive). As for `CCOc1ccc(-c2nc(CSCC(N)=O)c(C)o2)cc1`, the figure is less than 150 nM; as for `CCC(C)NC(=O)CCc1nc(-c2ccccc2)no1` (stereo not drawn), > 79000 nM (inactive); as for `O=C(CCc1nc(-c2ccccc2)no1)NC1CC1`, > 79000 nM (inactive).

For `CC(C)(C)c1ccc(-c2noc(CCC(=O)NC3CC3)n2)cc1`, the IC50 was 60 nM. With `CCCOc1ccc(-c2nc(CSCC(=O)NCc3ccco3)c(C)o2)cc1`, the IC50 was 170 nM. Under `COc1cccc(-c2cc(=O)c3cc(NC(=O)c4ccccc4)ccc3[nH]2)c1` stands > 79000 nM (inactive); under `CCOc1ccc(-c2nc(CSCC(=O)NC(C)(C)C)c(C)o2)cc1`, 60500 nM (inactive).
